Compound activity as filed in PubChem.
Apaf-1 act – activators of human Apaf-1 apoptosome, primary screen, biochemical, DEVD-Rh110 fluorescence, uHTS. Apoptotic protease-activating factor 1 (Homo sapiens), O14727. Apaf-1 apoptosome caspase-3 activation; stronger effect = lower value. activity change, negative = activation, % at 20 µM. actives 0.31% (n = 330,000). AID 489031, 2010;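 active = activity change at or below -40% at 20 µM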
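Material: reconstituted apoptosome of Apaf-1, cytochrome c, caspase-9, procaspase-3; times: 30 min preincubation, 50 min reaction, room temperature; measured by: fluorescence, 540 nm emission, 480 nm excitation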
Rh110 act interf – Rh110 fluorescence interference by putative Apaf-1 activators, confirmation, artefact control for Apaf-1 activator project, biochemical, 20 µM; shares compounds with Apaf-1 act; quenched caspase reaction, Ex480/Em540; fluorescence interference (activity change), % at 20 µM, hits read low; 980 tested, under 10 active; AID 504616, 2011;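 active = mean activity change at or below -40% when tested at 20 µM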
Apaf-1 act conf – Apaf-1 activators, single-dose retest, confirmation, biochemical, fluorescence, DEVD-Rh110, 20 µM | shares compounds with Apaf-1 act | reconstituted apoptosome caspase-3 activity; stronger effect = lower value | activity change, negative = activation, % at 20 µM | actives 5% (n = 980) | AID 504617, 2011;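 active = mean activity change at or below -40%, meaning activation of 40% or more, at 20 µM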
Large screens that a line does not name were inactive (follow-up assays come after a bar, where shown). A selection follows.

COc1ccc2[nH]c(=O)c(CNc3ccccc3OC)cc2c1	none
Cn1c(NC(=O)c2ccc(Cl)s2)cc(=O)n(C)c1=O	none
O=C(CSc1nnnn1-c1ccc(C(=O)O)cc1)NC1CC1	Apaf-1 act -324.1 | Rh110 act interf inactive | Apaf-1 act conf inactive
O=C(NCCCCCCNC(=O)OC1CCS(=O)(=O)C1)OC1CCS(=O)(=O)C1 (stereo unspecified)	Apaf-1 act -48 | Rh110 act interf inactive | Apaf-1 act conf inactive
O=C(NCc1ccccc1)C1(CC2CC(c3ccccc3)=NO2)CCNCC1 (stereo unspecified)	none
Cc1onc(-c2ccccc2Cl)c1C(=O)NCc1ccc2c(c1)cc(C)n2C	none
Cc1ccc2c(c1)C(=O)CC(O)(C(F)F)O2 (stereo unspecified)	Apaf-1 act -71.2 | Rh110 act interf inactive | Apaf-1 act conf inactive
Oc1ccc(N=Cc2ccc(-c3cccs3)s2)cc1	none
CN(C=[N+](C)C)c1cccc2c1C(=O)c1ccccc1C2=O	none
CN(C)Cc1cc(O)c(CN(C)C)cc1O	none
C#CCOCCOCCOCCNc1nc(N2CCN(C(=O)CCCCCCCCCCNC(=O)[C@H]([C@@H](C)CC)n3cc(CCCCN=C(N)N)nn3)CC2)nc(N2CCN(C(=O)CCCCCCCCCCNC(=O)[C@@H]([C@H](C)O)n3cc(C)nn3)CC2)n1	none
COc1ccccc1NS(=O)(=O)c1cccc(C(=O)N2CCN(C/C=C/c3ccccc3)CC2)c1	none
Cn1c2ccccc2c(=O)n2c(=O)c3ccccc3cc12	none
Clc1ccc(OCCSc2nnnn2C2CCCCC2)cc1	none
CN(Cc1ccc(Cl)c(Cl)c1)C(=O)c1cccc(S(=O)(=O)N2CCN(Cc3ccccc3)CC2)c1	none
O=C(Nc1ccccc1)Nc1ccc(O)c2ccccc12	none
O=C1C(NS(=O)(=O)c2cccs2)=C(N2CCN(c3cccc(Cl)c3)CC2)C(=O)c2ccccc21	none
O=C(c1ccc(-c2cccc(C(F)(F)F)c2)o1)N1CCCC(C(F)(F)F)C1 (stereo unspecified)	none
O=C(/C=C/c1ccco1)c1ccc(NC(=O)C23CC4CC(CC(C4)C2)C3)cc1	none
CCOC(=O)c1cc2cc3ccccc3cc2[nH]1	none
O=C(Nc1ncccn1)c1cccc(F)c1	Apaf-1 act -47.9 | Rh110 act interf inactive | Apaf-1 act conf inactive
CC(=O)N(C)C1=C(O)c2ccccc2C(=O)C1=O	none
CCOc1ccc(-c2nnc(-c3ccncc3)o2)cc1	Apaf-1 act -421 | Rh110 act interf inactive | Apaf-1 act conf inactive
Cc1cc(C)nc(/N=c2/ssnc2Cl)c1	none
O=C1C=C(N2CCCCC2)c2ccccc2C1=O	none
Cc1cc(OC(=O)c2ccccc2)n(CCC#N)n1	none
Cc1cc(C)c2sc(N(CCN(C)C)C(=O)CCS(=O)(=O)c3ccccc3)nc2c1	none
N=c1n(Cc2ccccc2)c2ccccc2n1CC(O)COc1ccc(Cl)cc1Cl (stereo unspecified)	none
Cc1ccc(C2(c3noc(CN(C)CC4CCCCO4)n3)CCCC2)cc1 (stereo unspecified)	Apaf-1 act -413 | Rh110 act interf inactive | Apaf-1 act conf inactive
COc1cc(C2Nc3cccc4cccc(c34)N2)cc(OC)c1OC(C)=O	none
NC(CO)C(=O)NNCc1ccc(O)c(O)c1O (stereo unspecified)	none
O=S(=O)(Nc1ccc(S(=O)(=O)Nc2ncccn2)cc1)c1ccccc1	Apaf-1 act -510 | Rh110 act interf inactive | Apaf-1 act conf inactive
COc1cccc2c1C(=O)c1ccc3ccccc3c1C2=O	none
CCOC(=O)C1CCCN(c2cc(NCCCO)c([N+](=O)[O-])c3nonc23)C1 (stereo unspecified)	none
Cc1ccc(N2CC(C(=O)N3CCC(C(=O)Nc4nnc(C(C)(C)C)s4)CC3)CC2=O)cc1 (stereo unspecified)	Apaf-1 act -384 | Rh110 act interf inactive | Apaf-1 act conf inactive
CCN(CC)CCOC(=O)c1ccc(NC(=O)CCCN2C(=O)S/C(=C/c3ccc(OC)cc3)C2=S)cc1	none
COc1ccc([C@@H]2CC=C(C(=O)O)[C@H](c3cccc(Cl)c3)N2S(=O)(=O)c2ccc(Cl)cc2)cc1	Apaf-1 act -73 | Rh110 act interf inactive | Apaf-1 act conf inactive
CCOC(=O)c1c(-c2ccc(OC)cc2)oc2cc(Br)c(O)cc12	Apaf-1 act -62 | Rh110 act interf inactive | Apaf-1 act conf inactive
Fc1ccc(C2=NOC(c3nnc(-c4ccccc4)o3)C2)cc1 (stereo unspecified)	Apaf-1 act -461 | Rh110 act interf inactive | Apaf-1 act conf inactive
O=C(NC1(O)C(=O)c2ccccc2C1=O)c1ccc(C(F)(F)F)cc1	none
COc1ccc(S(=O)(=O)N2CCCCCC2)cc1C(=O)NCCc1ccccc1	none
FC(F)(F)c1cc(CCN2CCNC[C@@H]2Cc2ccccc2)cc(C(F)(F)F)c1	none
c1ccc(-c2cn3nc4c(nc3n2)CCCC4)cc1	none
Cc1nn(CC(=O)N2CCc3ccccc32)c(C)c1S(=O)(=O)NC(C)(C)C	Apaf-1 act -57 | Rh110 act interf inactive | Apaf-1 act conf inactive
COC(=O)CCC(=O)OC1(C)C(=O)C=C2C=C(C3CC3)N(C3CCCC3)C=C2C1=O (stereo unspecified)	none
CCC[C@@H](CN1CCC[C@H]1CN1C(N)=NC[C@H]1C(C)C)N1C[C@@H](Cc2ccccc2)N(CCCC2CCCC2)C1=N	none
CC12CC3CC(C)(C1)CC(N)(C3)C2	none
COc1ccccc1CNS(=O)(=O)c1ccc(-c2cc(C)no2)cc1	none
O=C1OC(Nc2cc(Br)cc3cccnc23)c2ccccc21 (stereo unspecified)	none
N#C/C(=C/c1cn(-c2ccccc2)nc1-c1cccc(OCc2ccc(F)cc2)c1)C(=O)NCCCn1ccnc1	none
CC(C)CC(=O)N[C@H](C(=O)N[C@H](C(=O)N[C@@H](CC(C)C)[C@@H](O)CC(=O)N[C@@H](C)C(=O)N[C@@H](CC(C)C)[C@@H](O)CC(=O)O)C(C)C)C(C)C	Apaf-1 act -239 | Rh110 act interf -234 | Apaf-1 act conf inactive
CCOC(=O)c1[nH]c2ccc(OC)cc2c1NC(=O)c1nonc1C	Apaf-1 act -144 | Rh110 act interf inactive | Apaf-1 act conf inactive
CCN(CC)CC(=O)Nc1c(C)cccc1C	none
ONc1cccnc1-n1nc(C(F)(F)F)cc1C(F)(F)F	none
COc1cc2c(cc1NC(=O)C(C)N1CCN(S(=O)(=O)c3ccc(C)c(C)c3)CC1)oc1ccccc12 (stereo unspecified)	Apaf-1 act -578 | Rh110 act interf inactive | Apaf-1 act conf inactive
NC(=O)CSc1ncc(-c2ccc([N+](=O)[O-])cc2)[nH]1	Apaf-1 act -244 | Rh110 act interf inactive | Apaf-1 act conf inactive
COCCn1c(N)c(C(=O)NCc2cccs2)c2nc3ccccc3nc21	none
CCOc1cc(/C=C/c2nc3cc(C)c(C)cc3s2)ccc1OCC(=O)N1CCOCC1	none
COc1ccc(OCC(NS(=O)(=O)c2ccc(-n3cnnn3)cc2)C(C)C)cc1 (stereo unspecified)	Apaf-1 act -424 | Rh110 act interf inactive | Apaf-1 act conf inactive
COc1ccccc1CCn1c(N)c(C#N)c2nc3ccccc3nc21	none
c1ccc(CN(CC2=NCCN2)c2ccccc2)cc1	none
